Data set [1] relates to Mus musculus. The data set can be described thus: Effect on pentobarbitol anesthesia (antagonist activity) in mice by intravenous (iv) administration relative to TRH. The class given is functional. An outline of the steps: (§1)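 Mouse CNS assay run by the method of an earlier report. Potency ratio to TRH derived from dose-response data by parallel line assay.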
The test system of data set [2] is Mus musculus. Briefly: Effect on reserpine-induced hypothermia (antagonist activity) in mice by intraperitoneal (ip) administration relative to TRH; Nonactive. The class given is functional. The essentials:
as §1

Data set [3] relates to Mus musculus. The data set can be described thus: Toxicity and mortality indicates the number of dead animals / number of animals used at dose of 500 mg/kg by administering intravenously (iv) in 3 mice. The class given is organism-based. Further details: dose 500 mg/kg, route intravenous. The following applies: in vivo. An outline of the steps:
(§2)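 Acute toxicity in male Std/ddY mice (26-28 g), three to 10 per group. Compound dissolved in physiological saline and given as a single iv dose of 500 mg/kg. Animals observed for 1 week at 23-24 °C. Mortality recorded as dead/used.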

The subject of data set [4] is Mus musculus. The data set can be described thus: Evaluated for the effect on spontaneous locomotor activity in mice by intraperitoneal (ip) administration relative to TRH.
The subject of data set [5] is Mus musculus. Briefly: (§3) Effect on reserpine-induced hypothermia (antagonist activity) in mice by intraperitoneal (ip) administration relative to TRH. The class given is functional. The essentials: as §1
For data set [6], the system named is Mus musculus. The data set can be described thus: Toxicity and mortality indicates the number of dead animals / number of animals used at the compound dose of 500 mg/kg by administering intravenously (iv) in 3 mice. The class given is functional. An outline of the steps: as §2
The test system of data set [7] is Mus musculus. Briefly: Toxicity and mortality indicates the number of dead animals / number of animals used at the compound dose of 500 mg/kg by administering intravenously (iv) in mice. The class given is organism-based. Further details: dose 500 mg/kg, route intravenous. The following applies: in vivo. The essentials:
as §2

The subject of data set [8] is Mus musculus. The data set can be described thus: Effect on pentobarbitol anesthesia (antagonist activity) in mice by intravenous (iv) administration relative to TRHC; Not active. The class given is functional, organism-based. The essentials:
(§4)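 Mouse CNS tests followed methods from the authors' earlier paper. The potency ratio versus TRH comes from dose-response data for the test compound and TRH using the parallel line assay method.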

The subject of data set [9] is Mus musculus. The data set can be described thus: Evaluated for the effect on spontaneous locomotor activity in mice by intraperitoneal (ip) administration relative to TRHV; Not active.
Data set [10] relates to Mus musculus. Described as §3. The class given is functional, organism-based. The essentials:
as §4

Activity calls are given as the source filed them. No cut-off for these calls is given here.

In the case of `CNC(=O)[C@H]1CCCN1C(=O)[C@@H](Cc1c[nH]cn1)NC(=O)[C@@H]1CC(=O)N(C)C(=O)N1`, the Activity with Mus musculus [1] turned out to be 0.6; with Mus musculus [2], 0.9; in the data set on Mus musculus [4], 0.4. The same compound came in with a Mortality with Mus musculus [3] of 0.
Regarding `CN1C(=O)C[C@@H](C(=O)N[C@@H](Cc2c[nH]cn2)C(=O)N2CCC[C@H]2C(N)=O)NC1=O`, the figures for the Activity with Mus musculus [1], in the data set on Mus musculus [5] and in the data set on Mus musculus [4] were 28.1, 89.4 and 60.6, respectively. The Mortality in the data set with Mus musculus [6] is 0.
`CC(=O)O.CCCCCCCCCCCCCCCCCCN1C(=O)C[C@@H](C(=O)N[C@@H](Cc2c[nH]cn2)C(=O)N2CCC[C@H]2C(N)=O)NC1=O` had a Mortality in the data set on Mus musculus [7] of 1.
In the case of `CN1C(=O)C[C@@H](C(=O)N[C@H](Cc2c[nH]cn2)C(=O)N2CCC[C@@H]2C(=O)OCc2ccccc2)NC1=O.Cl`, the outcome in the data set on Mus musculus [8], in the data set with Mus musculus [9] and with Mus musculus [10] was inactive. For the same compound, the Mortality with Mus musculus [3] was found to be 3.

Source of the values: ChEMBL document CHEMBL1125135, “Synthesis and central nervous system actions of thyrotropin-releasing hormone analogues containing a dihydroorotic acid moiety” (J Med Chem, 1990).
